PMC3773367 (Biochemistry, 2010)

What was measured:
ThArsA [1] = assay type: biochemical; settings: read-out: Km for ATP
wild-type ArsA = wild-type ArsA (Escherichia coli, UniProt P08690); settings: read-out: Km for ATP
ThArsA [2] = assay: Photoaffinity labelling with increasing 8-azido[γ-32P]ATP; assay type: binding; settings: read-out: apparent Kd
K16Q ThArsA = assay: as above; assay type: binding; settings: read-out: apparent Kd
E. coli strain JM109 = assay: Arsenite resistance assay; assay type: cell-based, Escherichia coli
[3] = ATPase activity, NADH-coupled assay; assay type: biochemical, Escherichia coli; settings: for ATPase activity relative to wild type: % of wild-type activity
Sb = assay type: binding, Escherichia coli; settings: 10 μM ArsA, 2 mM ATPγS, 2.5 mM MgCl2; Sb(III) per ArsA
In short: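 Purified ArsA buffer-exchanged into 50 mM MOPS-KOH pH 7.5. Incubated 1 h on ice with 2 mM ATPγS, 2.5 mM MgCl2 and a range of potassium antimonyl tartrate concentrations. Unbound metalloid removed on a spin gel-filtration column in the same buffer. Eluate diluted in 2% HNO3 and antimony measured by ICP-MS against an antimony standard. Binding expressed as a function of Sb(III) concentration.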

Chain of wild-type ArsA (P08690 whole entry): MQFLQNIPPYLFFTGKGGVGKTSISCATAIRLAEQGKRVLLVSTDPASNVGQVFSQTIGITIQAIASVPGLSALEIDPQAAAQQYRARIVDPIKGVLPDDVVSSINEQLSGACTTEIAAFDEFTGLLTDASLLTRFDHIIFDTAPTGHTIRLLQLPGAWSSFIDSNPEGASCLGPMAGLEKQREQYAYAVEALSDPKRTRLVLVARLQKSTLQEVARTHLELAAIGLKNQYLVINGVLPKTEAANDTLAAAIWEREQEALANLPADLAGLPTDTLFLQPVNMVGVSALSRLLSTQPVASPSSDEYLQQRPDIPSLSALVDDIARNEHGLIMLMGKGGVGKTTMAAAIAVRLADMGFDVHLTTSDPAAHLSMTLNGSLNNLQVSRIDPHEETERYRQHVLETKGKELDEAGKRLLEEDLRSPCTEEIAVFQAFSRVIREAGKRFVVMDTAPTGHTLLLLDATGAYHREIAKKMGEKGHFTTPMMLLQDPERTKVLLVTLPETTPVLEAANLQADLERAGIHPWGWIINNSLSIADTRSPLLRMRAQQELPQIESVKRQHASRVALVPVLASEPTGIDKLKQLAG

Nc1ncnc2c1ncn2[C@@H]1O[C@H](COP(=O)(O)OP(=O)(O)OP(=O)(O)O)[C@@H](O)[C@H]1O [ATP, adenosine 5'-triphosphate]
Km (ThArsA [1]): 170 µM | Km (wild-type ArsA): 170 µM

[N-]=[N+]=Nc1nc2c(N)ncnc2n1[C@@H]1O[C@H](COP(=O)(O)OP(=O)(O)OP(=O)(O)O)[C@@H](O)[C@H]1O [8-azido[γ-32P]ATP, 8-azidoadenosine 5'-[γ-32P]triphosphate]
Kd (ThArsA [2]): 50 µM | Kd (K16Q ThArsA): 55 µM

O=[As][O-].[Na+] [sodium arsenite]
sodium arsenite concentration in which cells could grow (E. coli strain JM109; cells expressing wild-type arsA and arsB genes): 5 mM | sodium arsenite concentration at which cells were sensitive (E. coli strain JM109; cells without an ars operon): 1 mM

B1: K16Q ArsA: ArsA with signature Lys16 (A1 half) changed to glutamine (protein, UniProt P08690 1-583, looked up, variant K16Q)
Arsenical pump-driving ATPase: MQFLQNIPPYLFFTGQGGVGKTSISCATAIRLAEQGKRVLLVSTDPASNVGQVFSQTIGITIQAIASVPGLSALEIDPQAAAQQYRARIVDPIKGVLPDDVVSSINEQLSGACTTEIAAFDEFTGLLTDASLLTRFDHIIFDTAPTGHTIRLLQLPGAWSSFIDSNPEGASCLGPMAGLEKQREQYAYAVEALSDPKRTRLVLVARLQKSTLQEVARTHLELAAIGLKNQYLVINGVLPKTEAANDTLAAAIWEREQEALANLPADLAGLPTDTLFLQPVNMVGVSALSRLLSTQPVASPSSDEYLQQRPDIPSLSALVDDIARNEHGLIMLMGKGGVGKTTMAAAIAVRLADMGFDVHLTTSDPAAHLSMTLNGSLNNLQVSRIDPHEETERYRQHVLETKGKELDEAGKRLLEEDLRSPCTEEIAVFQAFSRVIREAGKRFVVMDTAPTGHTLLLLDATGAYHREIAKKMGEKGHFTTPMMLLQDPERTKVLLVTLPETTPVLEAANLQADLERAGIHPWGWIINNSLSIADTRSPLLRMRAQQELPQIESVKRQHASRVALVPVLASEPTGIDKLKQLAG
ATPase activity relative to wild type [3]: 70% | ATPase activity relative to wild type ([3]; listed as K16Q): approximately 70% | EC50 ([3]; read-out: concentration of antimonite [Sb(III)] required for half-maximal activation): 20 µM | reduction in the affinity of ATP ([3]; versus wild type): 3 fold

B2: C113A/C422A: ArsA derivative lacking the Sb(III)-binding residues Cys113 and Cys422 (protein, UniProt P08690 1-583, looked up, variant C113A C422A)
Arsenical pump-driving ATPase: MQFLQNIPPYLFFTGKGGVGKTSISCATAIRLAEQGKRVLLVSTDPASNVGQVFSQTIGITIQAIASVPGLSALEIDPQAAAQQYRARIVDPIKGVLPDDVVSSINEQLSGAATTEIAAFDEFTGLLTDASLLTRFDHIIFDTAPTGHTIRLLQLPGAWSSFIDSNPEGASCLGPMAGLEKQREQYAYAVEALSDPKRTRLVLVARLQKSTLQEVARTHLELAAIGLKNQYLVINGVLPKTEAANDTLAAAIWEREQEALANLPADLAGLPTDTLFLQPVNMVGVSALSRLLSTQPVASPSSDEYLQQRPDIPSLSALVDDIARNEHGLIMLMGKGGVGKTTMAAAIAVRLADMGFDVHLTTSDPAAHLSMTLNGSLNNLQVSRIDPHEETERYRQHVLETKGKELDEAGKRLLEEDLRSPATEEIAVFQAFSRVIREAGKRFVVMDTAPTGHTLLLLDATGAYHREIAKKMGEKGHFTTPMMLLQDPERTKVLLVTLPETTPVLEAANLQADLERAGIHPWGWIINNSLSIADTRSPLLRMRAQQELPQIESVKRQHASRVALVPVLASEPTGIDKLKQLAG
stoichiometry of Sb(III) binding (Sb): only background levels

B3: K335Q ArsA: ArsA with signature Lys335 (A2 half) changed to glutamine (protein, UniProt P08690 1-583, looked up, variant K335Q)
Arsenical pump-driving ATPase: MQFLQNIPPYLFFTGKGGVGKTSISCATAIRLAEQGKRVLLVSTDPASNVGQVFSQTIGITIQAIASVPGLSALEIDPQAAAQQYRARIVDPIKGVLPDDVVSSINEQLSGACTTEIAAFDEFTGLLTDASLLTRFDHIIFDTAPTGHTIRLLQLPGAWSSFIDSNPEGASCLGPMAGLEKQREQYAYAVEALSDPKRTRLVLVARLQKSTLQEVARTHLELAAIGLKNQYLVINGVLPKTEAANDTLAAAIWEREQEALANLPADLAGLPTDTLFLQPVNMVGVSALSRLLSTQPVASPSSDEYLQQRPDIPSLSALVDDIARNEHGLIMLMGQGGVGKTTMAAAIAVRLADMGFDVHLTTSDPAAHLSMTLNGSLNNLQVSRIDPHEETERYRQHVLETKGKELDEAGKRLLEEDLRSPCTEEIAVFQAFSRVIREAGKRFVVMDTAPTGHTLLLLDATGAYHREIAKKMGEKGHFTTPMMLLQDPERTKVLLVTLPETTPVLEAANLQADLERAGIHPWGWIINNSLSIADTRSPLLRMRAQQELPQIESVKRQHASRVALVPVLASEPTGIDKLKQLAG
ATPase activity (in words) ([3]; purified protein): inactive
